Measurements as given in ChEMBL document CHEMBL1125477, “Highly potent and selective heptapeptide antagonists of the neurokinin NK-2 receptor” (J Med Chem, 1992).

Tests used:
[1] = biological target: T1, Substance-K receptor (Rattus norvegicus) (UniProt P16610); test: Compound was evaluated for antagonism of contractile response of rat colon muscularis mucosae (RC) at tachykinin receptor 2; format: functional, tissue-based; details: Muscularis mucosa
T1 sequence (whole entry): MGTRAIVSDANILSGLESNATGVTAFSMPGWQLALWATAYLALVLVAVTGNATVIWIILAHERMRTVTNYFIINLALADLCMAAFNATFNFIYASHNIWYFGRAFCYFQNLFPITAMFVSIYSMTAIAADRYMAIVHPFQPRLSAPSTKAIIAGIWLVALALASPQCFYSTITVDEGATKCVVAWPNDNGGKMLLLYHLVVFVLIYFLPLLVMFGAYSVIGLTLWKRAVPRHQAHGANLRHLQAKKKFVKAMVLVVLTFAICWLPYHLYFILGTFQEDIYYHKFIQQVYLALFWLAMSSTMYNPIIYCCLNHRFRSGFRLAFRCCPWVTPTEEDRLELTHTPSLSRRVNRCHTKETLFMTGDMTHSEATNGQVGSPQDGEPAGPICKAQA
Summary of the method: (§1)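 Colon muscularis mucosae from male AHA rats (250–500 g), killed by concussion and exsanguination. Contraction to neurokinin A (NK-2). At least two control agonist curves, then a single antagonist concentration per tissue. Equiactive agonist concentration-ratio taken at half-maximal response. pK_B = log(CR−1) − log[antagonist]. Mean ± SE over four to eight preparations.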

[2] = biological target: T2, Neuromedin-K receptor (Rattus norvegicus) (UniProt P16177); test: Compound was evaluated for antagonism of contractile response of rat portal vein at tachykinin receptor 3; format: functional
T2 sequence (whole entry): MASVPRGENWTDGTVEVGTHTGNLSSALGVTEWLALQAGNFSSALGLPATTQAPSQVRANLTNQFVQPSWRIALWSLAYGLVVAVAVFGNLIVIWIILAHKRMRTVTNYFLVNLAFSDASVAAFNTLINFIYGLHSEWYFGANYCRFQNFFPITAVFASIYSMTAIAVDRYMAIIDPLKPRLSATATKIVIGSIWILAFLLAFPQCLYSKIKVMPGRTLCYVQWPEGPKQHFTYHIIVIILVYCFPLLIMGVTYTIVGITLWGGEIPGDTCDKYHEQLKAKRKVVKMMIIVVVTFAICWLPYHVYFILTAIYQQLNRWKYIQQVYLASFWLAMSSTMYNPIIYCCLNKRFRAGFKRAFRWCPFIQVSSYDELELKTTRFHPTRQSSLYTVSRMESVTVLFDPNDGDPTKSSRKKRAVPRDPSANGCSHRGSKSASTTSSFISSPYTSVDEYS
Summary of the method: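 Everted portal vein from male AHA rats (250–500 g). Contraction to senktide (NK-3). Agonist curves were repeated at least twice before exposure to one antagonist concentration per preparation. Concentration-ratio estimated graphically at the half-maximal level. pK_B = log(CR−1) − log(molar antagonist). Mean ± SE of four to eight tissues.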

[3] = biological target: Substance-P receptor (Cavia porcellus) (UniProt P30547); test: Compound was evaluated for antagonism of contractile response of guinea pig ileum longitudinal smooth muscle (GPI) at tachykinin receptor 1; format: functional, tissue-based
Summary of the method: (§2)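 Isolated longitudinal smooth muscle of ileum from male Dunkin-Hartley guinea-pigs (300–600 g), killed by concussion and exsanguination. Contraction to SP methyl ester (NK-1 agonist). At least two control agonist curves, then one antagonist concentration per preparation. Concentration-ratio read graphically at half-maximal response. pK_B = log(CR−1) − log[antagonist]. Mean ± SE over four to eight tissues.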

[4] = biological target: T1, Substance-K receptor (Rattus norvegicus); test: Compound was evaluated for antagonism of contractile response of rat colon muscularis mucosae (RC) at Tachykinin receptor 2; format: functional, tissue-based; details: Muscularis mucosa; summary of the method: as §1
[5] = biological target: Substance-P receptor (Cavia porcellus) (UniProt P30547); test: Compound was evaluated for antagonism of contractile response of guinea pig ileum longitudinal smooth muscle (GPI) at Tachykinin receptor 1; format: functional, tissue-based; summary of the method: as §2

Substance-P receptor (Cavia porcellus), sequence (P30547 whole entry): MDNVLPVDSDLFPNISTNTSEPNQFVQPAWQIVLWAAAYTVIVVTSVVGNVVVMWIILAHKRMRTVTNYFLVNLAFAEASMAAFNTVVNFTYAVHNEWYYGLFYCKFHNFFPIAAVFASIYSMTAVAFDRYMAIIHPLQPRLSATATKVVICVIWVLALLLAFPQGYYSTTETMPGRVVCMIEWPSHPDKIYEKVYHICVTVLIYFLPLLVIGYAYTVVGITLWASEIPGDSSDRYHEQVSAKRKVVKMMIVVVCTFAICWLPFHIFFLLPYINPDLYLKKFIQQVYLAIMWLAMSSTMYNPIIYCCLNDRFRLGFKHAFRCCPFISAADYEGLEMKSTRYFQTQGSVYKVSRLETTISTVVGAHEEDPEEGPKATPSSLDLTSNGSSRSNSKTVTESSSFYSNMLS

| pKB [1] | pKB [2] | pKB [3] | pKB [4] | pKB [5] | Compound |
| --- | --- | --- | --- | --- | --- |
| < 4.6 | < 4.6 | < 4.6 |  |  | CCCC[C@H](NC(=O)[C@@H]1CCCN1C(=O)[C@H]1CCCN1C(=O)[C@H](Cc1ccccc1)NC(=O)[C@H](Cc1ccccc1)NC(=O)[C@H](C)NC(=O)[C@@H](N)CCCN=C(N)N)C(N)=O |
| 7.6 |  | 5.8 |  |  | CCCCCNC(=O)[C@@H]1CCCN1C(=O)[C@H]1CCCN1C(=O)[C@H](Cc1ccccc1)NC(=O)[C@@H](Cc1c[nH]c2ccccc12)NC(=O)[C@H](C)NC(=O)[C@H](CCCN=C(N)N)NC(=O)OC(C)(C)C |
| 6.4 |  |  |  |  | CCCC[C@H](NC(=O)[C@@H]1CCCN1C(=O)[C@H]1CCCN1C(=O)[C@H](Cc1ccccc1)NC(=O)[C@@H](Cc1ccccc1)NC(=O)[C@H](C)NC(=O)[C@H](CCCN=C(N)N)NC(=O)OC(C)(C)C)C(N)=O |
| < 4.6 | < 4.6 | 4.8 |  |  | CCCC[C@H](NC(=O)[C@@H]1CCCN1C(=O)CNC(=O)[C@H](Cc1ccccc1)NC(=O)[C@@H](Cc1c[nH]c2ccccc12)NC(=O)[C@H](C)NC(=O)[C@@H](N)CCCN=C(N)N)C(N)=O |
| 8.2 | < 4.6 | 5.8 |  |  | CCCC[C@H](NC(=O)[C@@H]1CCCN1C(=O)[C@H]1CCCN1C(=O)[C@H](Cc1ccccc1)NC(=O)[C@@H](Cc1c[nH]c2ccccc12)NC(=O)[C@H](C)NC(=O)[C@H](CCCN=C(N)N)NC(=O)OC(C)(C)C)C(N)=O |
| 7.4 |  | 6.6 |  |  | CCCC[C@H](NC(=O)[C@@H]1CCCN1C(=O)[C@H]1CCCN1C(=O)[C@H](Cc1ccccc1)NC(=O)[C@@H](Cc1c[nH]c2ccccc12)NC(=O)[C@H](C)NC(=O)[C@H](CCC(=O)OCc1ccccc1)NC(=O)OC(C)(C)C)C(N)=O |
| 6.2 | < 4.6 | 6 |  |  | CCCC[C@H](NC(=O)[C@H](CC(C)C)NC(=O)[C@@H](Cc1c[nH]c2ccccc12)NC(=O)[C@H](Cc1ccccc1)NC(=O)[C@@H](Cc1c[nH]c2ccccc12)NC(=O)[C@H](C)NC(=O)[C@@H](N)CCCN=C(N)N)C(N)=O |
|  |  |  | 7.6 |  | CCCC[C@H](NC(=O)C1CCCN1C(=O)[C@H]1CCCN1C(=O)[C@H](Cc1ccccc1)NC(=O)[C@@H](Cc1c[nH]c2ccccc12)NC(=O)CCCCNC(=O)OC(C)(C)C)C(N)=O (stereo partly specified) |
|  |  |  | 5.9 | 4.7 | CCCC[C@H](NC(=O)[C@@H]1CCCN1C(=O)[C@H]1N(C(=O)[C@H](Cc2ccccc2)NC(=O)[C@@H](Cc2c[nH]c3ccccc23)NC(=O)[C@H](C)NC(=O)[C@@H](N)CCCN=C(N)N)CSC1(C)C)C(N)=O |
| 7.5 |  | 5.1 |  |  | CNC(=O)[C@@H]1CCCN1C(=O)[C@H]1CCCN1C(=O)[C@H](Cc1ccccc1)NC(=O)[C@@H](Cc1c[nH]c2ccccc12)NC(=O)[C@H](C)NC(=O)[C@H](CCCN=C(N)N)NC(=O)OC(C)(C)C |
| 7.1 |  | 6 |  |  | CCCC[C@H](NC(=O)[C@@H]1CCCN1C(=O)[C@H]1CCCN1C(=O)[C@H](Cc1ccccc1)NC(=O)[C@@H](Cc1c[nH]c2ccccc12)NC(=O)[C@H](C)NC(=O)[C@@H](CCC(=O)OCc1ccccc1)NC(=O)OC(C)(C)C)C(N)=O |
| 5.7 |  | 6.4 |  |  | CCCC[C@H](NC(=O)[C@H](CC(C)C)NC(=O)[C@@H](Cc1c[nH]c2ccccc12)NC(=O)[C@H](Cc1ccccc1)NC(=O)[C@@H](Cc1c[nH]c2ccccc12)NC(=O)[C@H](CCC(N)=O)NC(=O)[C@@H](N)CCCN=C(N)N)C(N)=O |
| 5.6 |  | 4.6 |  |  | CCCC[C@H](NC(=O)[C@@H]1CCCN1C(=O)[C@H]1CCCN1C(=O)[C@H](Cc1ccccc1)NC(=O)[C@@H](Cc1c[nH]c2ccccc12)NC(=O)[C@H](C)NC(=O)[C@H](CCCN=C(N)N)NC(C)=O)C(N)=O |
| 5.2 |  | 4.5 |  |  | CCCC[C@H](NC(=O)[C@@H]1CCCN1C(=O)[C@H]1CCCN1C(=O)[C@H](Cc1ccccc1)NC(=O)[C@H]1CCCN1C(=O)[C@H](C)NC(=O)[C@H](CCCN=C(N)N)NC(=O)OC(C)(C)C)C(N)=O |
|  |  |  | 7.1 | 4.8 | CCCC[C@H](NC(=O)[C@@H]1CCCN1C(=O)[C@H]1CCCN1C(=O)[C@H](Cc1ccccc1)NC(=O)[C@@H](Cc1c[nH]c2ccccc12)NC(=O)[C@H](C)NC(=O)[C@H](CCCCN)NC(=O)OC(C)(C)C)C(N)=O |
|  |  |  | 6.5 | < 4.5 | CCCC[C@H](NC(=O)[C@@H]1CCCN1C(=O)[C@H]1CCCN1C(=O)[C@H](Cc1ccccc1)NC(=O)[C@@H](Cc1c[nH]c2ccccc12)NC(=O)[C@H](C)NC(=O)[C@H](CCC(=O)O)NC(=O)OC(C)(C)C)C(N)=O |
| 5.9 | < 4.6 | 4.7 |  |  | CCCC[C@H](NC(=O)[C@@H]1CCCN1C(=O)[C@H]1CCCN1C(=O)[C@H](Cc1ccccc1)NC(=O)[C@@H](Cc1c[nH]c2ccccc12)NC(=O)[C@H](C)NC(=O)[C@@H](N)CCCN=C(N)N)C(N)=O |
| 5.7 | 4.9 | < 4.6 |  |  | CSCC[C@@H](NC(=O)[C@H](CC(C)C)NC(=O)[C@H]1CCCN1C(=O)[C@H](Cc1ccccc1)NC(=O)[C@@H](Cc1c[nH]c2ccccc12)NC(=O)[C@H](C)NC(=O)[C@@H](N)CCCN=C(N)N)C(N)=O |
| 6.4 |  | < 5 |  |  | CCCC[C@H](NC(=O)[C@@H]1CCCN1C(=O)[C@H]1CCCN1C(=O)[C@H](Cc1ccccc1)NC(=O)[C@H](Cc1c[nH]c2ccccc12)NC(=O)[C@H](C)NC(=O)[C@H](CCCN=C(N)N)NC(=O)OC(C)(C)C)C(N)=O |
| 7 |  | 5.3 |  |  | C[C@H](NC(=O)[C@H](CCCN=C(N)N)NC(=O)OC(C)(C)C)C(=O)N[C@H](Cc1c[nH]c2ccccc12)C(=O)N[C@@H](Cc1ccccc1)C(=O)N1CCC[C@@H]1C(=O)N1CCC[C@H]1C(=O)NCC(N)=O |
| 6.2 |  | < 4.5 |  |  | CSCC[C@H](NC(=O)[C@@H]1CCCN1C(=O)[C@H]1CCCN1C(=O)[C@H](Cc1ccccc1)NC(=O)[C@@H](Cc1c[nH]c2ccccc12)NC(=O)[C@H](C)NC(=O)[C@H](CCCN=C(N)N)NC(=O)OC(C)(C)C)C(N)=O |
| 5.6 |  | 4.8 |  |  | CCCC[C@H](NC(=O)[C@@H]1CCCN1C(=O)[C@H]1CCCN1C(=O)[C@H](Cc1ccccc1)NC(=O)[C@@H](C)NC(=O)[C@H](C)NC(=O)[C@H](CCCN=C(N)N)NC(=O)OC(C)(C)C)C(N)=O |
| 6.5 |  | 7.1 |  |  | CCCC[C@H](NC(=O)[C@H](CC(C)C)NC(=O)[C@@H](Cc1c[nH]c2ccccc12)NC(=O)[C@H](Cc1ccccc1)NC(=O)[C@@H](Cc1c[nH]c2ccccc12)NC(=O)[C@H](CCC(N)=O)NC(=O)[C@H](CCCN=C(N)N)NC(=O)OC(C)(C)C)C(N)=O |
|  |  |  | 7.2 | < 5.5 | CCCC[C@H](NC(=O)[C@@H]1CCCN1C(=O)[C@H]1CCCN1C(=O)[C@H](Cc1ccccc1)NC(=O)[C@@H](Cc1c[nH]c2ccccc12)NC(=O)[C@H](C)NC(=O)[C@H](N)CCC(=O)OCc1ccccc1)C(N)=O |
| 6.5 |  | 6.9 |  |  | CCCC[C@H](NC(=O)[C@H](CC(C)C)NC(=O)[C@@H](Cc1c[nH]c2ccccc12)NC(=O)[C@H](Cc1ccccc1)NC(=O)[C@@H](Cc1c[nH]c2ccccc12)NC(=O)[C@H](C)NC(=O)[C@H](CCCN=C(N)N)NC(=O)OC(C)(C)C)C(N)=O |
| 5.2 |  | 5.7 |  |  | CCCC[C@H](NC(=O)[C@@H]1CCCN1C(=O)[C@H]1CCCN1C(=O)[C@H](Cc1ccccc1)NC(=O)[C@@H](Cc1c[nH]c2ccccc12)NC(=O)[C@H](C)NC(=O)[C@@H](CCCN=C(N)N)NC(=O)OC(C)(C)C)C(N)=O |
| 7.5 |  | 6.7 |  |  | CCCC[C@H](NC(=O)[C@@H]1CCCN1C(=O)[C@H]1CCCN1C(=O)[C@H](Cc1ccccc1)NC(=O)[C@@H](Cc1c[nH]c2ccccc12)NC(=O)[C@H](C)NC(=O)[C@H](CCCN=C(N)N)NC(=O)OCc1ccccc1)C(N)=O |

| Compound | pKB [1] | pKB [2] | pKB [3] | pKB [4] | pKB [5] |
| --- | --- | --- | --- | --- | --- |
| CCCC[C@H](NC(=O)[C@@H]1CCCN1C(=O)[C@H]1CCCN1C(=O)[C@H](Cc1ccccc1)NC(=O)[C@@H](Cc1c[nH]c2ccccc12)NC(=O)[C@H](C)NC(=O)[C@H](CCC/N=C(\N)N[N+](=O)[O-])NC(=O)OC(C)(C)C)C(N)=O | 8.2 | 5.2 | 5.5 |  |  |
